# High-throughput results: PubChem BioAssay, Broad Institute
# Most compounds without a hit are left out; they make up all but 1.1% or so of the library.
# PglD DTNB: C. jejuni PglD acetyltransferase inhibitors, primary screen, biochemical, DTNB colorimetric, single point; UDP-N-acetylbacillosamine N-acetyltransferase PglD (Campylobacter jejuni); purified PglD enzyme, DTNB colorimetric CoA detection; inhibition, % at 12.5 µM; 0.098% of 360,000 active; AID 602405, 2012; in the data active = inhibition above about 16%, passing the limit was not always enough; inconclusive = no clear call, values can overlap the other calls
# miR-122 sensor: miR-122 Renilla sensor signal increase in Huh7, primary screen, miR-122 inhibitor project, cell-based, single point, plate reader | Huh7 miR-122 Renilla luciferase sensor, 48 h; neutral wells = 0, positive control = 100 | activation (reporter increase), % at 12.5 µM | 0.3% of 340,000 active | AID 602342, 2012;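 active = mean replicate activation score at least 90 and every replicate individually at or above 90; inconclusive = only one of the two criteria met; inactive = neither criterion met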;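 also: higher luciferase means less miR-122 activity so hits act as miR-122 inhibitors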
# CAL PDZ FP-1: CAL PDZ peptide-binding inhibitors, primary screen, biochemical, fluorescence polarization, Cer-tagged CAL PDZ, HTS | Golgi-associated PDZ and coiled-coil motif-containing protein (Homo sapiens), Q9HD26 | purified CAL PDZ, TMR-peptide fluorescence polarization, 1 h | inhibition, % at 20 µM | 0.02% of 330,000 active | AID 504414, 2011;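 active = highest replicate inhibition of at least 40%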
#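 Material: tagged CAL PDZ protein CerCALP, purified; buffer or medium: sodium phosphate/NaCl buffer pH 7.4 with TCEP, IgG, Thesit; also added: fluorescent TMR peptide probe; schedule: 1 h incubation at room temperature before polarization reading; technique: fluorescence polarization from S- and P-plane intensities, G-factor corrected; control set: unlabelled peptide and DMSO controls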
# Cneo AK release: Cryptococcus neoformans cell lysis inducers, primary screen, AK release luminescence, single concentration; 0.2% of 360,000 active; C. neoformans lysis, adenylate kinase release luminescence, 4 h; normalised: neutral wells 0, clomiphene wells 100; lysis activity, % at 15 µM; AID 651654, 2012;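 active = mean lysis activity across replicates of at least 80%, whatever share of replicates individually reach that level; inactive = mean lysis activity below 80%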
#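 Material: C. neoformans cells | Amount: Yeast cell density of 5 × 10^6 cells/mL | Medium: Fresh YPD growth medium | Dosing: Single dose | Times: Static 4 h at 37 °C with compound, 1 h detection | Detection: AK luminescence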
# CAL PDZ FP-2: untagged CAL PDZ binding inhibitors, primary screen, biochemical, fluorescence polarization, HTS; purified CAL PDZ, TMR-peptide fluorescence polarization, 1 h; AID 602252, 2012; inhibition, % at 24.9 µM; 0.92% of 300,000 active;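 active = mean inhibition of at least 30% with at least half of replicates also reaching 30%; inconclusive = no clear call, values can overlap the other calls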
# Numbers stand for hits; n = inactive; u = inconclusive; x = no result shown; [ ] = dose if it differs, or a comment.
SMILES,PglD DTNB,miR-122 sensor,CAL PDZ FP-1,Cneo AK release,CAL PDZ FP-2
N=c1sccn1CC(=O)Nc1cccc(Oc2ccccc2)c1,n,n,x,n,38.1
COc1ccccc1-n1c(=S)[nH]c2c(sc(=S)n2-c2ccccc2C)c1=O,x,x,n,x,75
C/C=C/c1ccc([C@@H]2[C@@H](CO)N(C(=O)CC)[C@@H]2CNC(=O)C2CC2)cc1,n,n,x,n,x
Cc1cc([N+](=O)[O-])nn1CC(=O)N(C)Cc1ccccc1,n,n,x,n,n
CCn1cc(/C=C(\NC(=O)c2ccccc2)C(=O)NCCCn2ccnc2)c2ccccc21,n,165.4,x,n,x
CC(NC(=O)c1ccc(Br)o1)c1ccc(-n2ccnc2)cc1 (stereo unspecified),x,n,n,x,35
Cc1ccc(NC(=O)c2oc3ccccc3c2C)nc1,n,n,n,n,n
CCCNC(=O)N1C[C@@H](C)[C@@H](OC)CN(C)C(=O)c2cc(NC(C)=O)ccc2OC[C@H]1C,n,n,x,n,x
Cc1ccccc1S(=O)(=O)N1CC[C@@H]2[C@H]1c1cc(-c3cccc(F)c3)ccc1N(C)[C@H]2CO,n,n,x,n,x
CCS(=O)(=O)NCC[C@H]1CC[C@H](NC(=O)C2CCOCC2)[C@H](CO)O1,n,x,x,n,x
COc1cc(NC(=O)c2ccc(F)cc2)c(OC)cc1Cl,n,n,n,n,n
N#C[C@H]1N[C@H](CO)[C@@H]1c1ccc(C#Cc2cccnc2)cc1,n,x,x,n,x
CN(C)c1ccc2c(c1)[C@H]1C[C@@H](CC(=O)NCc3ccc(Oc4ccccc4)cc3)O[C@@H](CO)[C@H]1O2,n,n,x,n,x
CSc1ncc(CO)n1Cc1ccccc1,x,x,n,x,n
O=C1C2C3C=CC(CNS(=O)(=O)c4ccccc4[N+](=O)[O-])(O3)C2C(=O)N1c1ccccc1 (stereo unspecified),x,x,n,x,n
CN1CCN(CC(=O)NN2CC(=O)N(c3ccc(F)cc3)CC2=O)CC1,x,x,n,x,52
CCc1nnc(NC(=O)COc2ccccc2[N+](=O)[O-])s1,n,n,n,n,n
CCOc1ccc(NS(=O)(=O)c2ccc(NC(=S)NC(=O)C(C)C)cc2)cc1,n,115,n,n,n
COc1cccc(OCCOc2ccc(/C=C3\C(=N)N4N=C(S(C)(=O)=O)SC4=NC3=O)cc2OC)c1,n,n,n,n,55
Cc1ccc(S(=O)(=O)Nc2ccc3c(c2)CC(=O)N([C@@H](C)CO)C[C@H](C)[C@H](CN(C)CC2CCCCC2)O3)cc1,n,n,x,n,x
COc1ccc(CNC/C=C/c2ccccc2)cc1,n,n,n,n,n
CNC[C@@H]1Oc2cc(Br)ccc2S(=O)(=O)N([C@@H](C)CO)C[C@H]1C,n,n,x,n,x
Cc1ccc2c(c1)c(N=Nc1ccc([N+](=O)[O-])cc1)c(O)n2C,n,n,n,n,n
O=C(Nc1ccc(CN2CCOCC2)cc1)c1ccc(-c2cccc(Cl)c2)o1,n,n,n,n,89.2
O=C(OCC(=O)N1CCc2ccccc2C1)c1cccnc1Cl,n,n,n,n,71
SMILES,PglD DTNB,miR-122 sensor,CAL PDZ FP-1,Cneo AK release,CAL PDZ FP-2
CN1C(=O)c2cc(NC(=O)NC3CCCC3)ccc2OC[C@H]2O[C@@H](CC(=O)O)CC[C@H]21,n,138[16.7 µM],x,n,x
O=C(NCc1cccnc1)C1CC2c3ccccc3C1c1ccccc12 (stereo unspecified),n,n,n,n,n
N#Cc1ccccc1NC(=O)CN1C(=O)NC2(CCCC2)C1=O,n,n,n,n,n
CCc1nn(CC(=O)N(C)C2CCCCC2)c(=O)c2cc3cc(C)ccc3n12,n,n,n,n,104
CCOC(=O)C(/C=N/c1cc(C)nn1-c1ccccc1)=C(\C)O,n,n,n,n,61
CCOc1cccc(-c2c(C(=O)N/N=C(\C)c3cccnc3)nnn2-c2nonc2N)c1,n,n,n,n,n
COc1cc(C)c(C(C)C)cc1S(=O)(=O)NC1CC(C)(C)NC(C)(C)C1,n,128,n,n,n
CCCSc1ccc([C@H]2N[C@@](CC(C)C)(C(=O)OC)[C@H]3C(=O)N(CC)C(=O)[C@@H]23)cc1,n,n,n,n,n
Cc1ccc(NCc2nnc(SCC(=O)Nc3ccccc3)n2CC2CCCO2)c(C)c1 (stereo unspecified),x,151,n,x,n
C[C@H]1CN([C@@H](C)CO)C(=O)c2cccc(NC(=O)NC3CCCCC3)c2O[C@@H]1CN(C)Cc1ccc(C(F)(F)F)cc1,n,121[16.7 µM],x,n,x
CC(C)CC#Cc1ccc2c(c1)O[C@@H](CN(C)S(=O)(=O)c1cccc(F)c1)[C@@H](C)CN([C@@H](C)CO)S2(=O)=O,n,n,x,n,x
CCN(CC)CC(=O)Nn1c(C)nc2c(ncn2-c2ccccc2)c1=O,x,x,n,x,51.4
COc1ccccc1C(=O)Nc1ccc2c(c1)C(=O)N(C)C[C@@H](OC)[C@H](C)CN(C)[C@@H](C)CO2,n,x,x,111.9,x
COc1ccc(C(=O)C2CCCN(C(=O)c3ccoc3C)C2)cc1F (stereo unspecified),n,n,x,n,119
COc1ccc(OCC(=O)Nc2ccccc2C(=O)N2CCOCC2)cc1,n,x,n,n,51
CC(=O)N1c2ccc(S(=O)(=O)N3CCC(C(=O)Nc4ccccn4)CC3)cc2CC1C (stereo unspecified),n,n,n,n,n
C[C@H]1CN([C@@H](C)CO)C(=O)Cc2cc(NC(=O)CCCCCC(=O)Nc3ccccc3N)ccc2O[C@H]1CN(C)Cc1ccc2c(c1)OCO2,n,n,x,94,x
O=C(c1ccco1)N1CCCC(Nc2ccc3c(c2)OCCO3)C1 (stereo unspecified),n,n,n,n,n
Cc1cccc(C(=O)OCC(=O)N2CCc3ccccc3C2)c1O,x,x,n,x,n
COc1ccc(NC(=O)N(C)C[C@H]2OCCCC[C@@H](C)Oc3ccc(NS(=O)(=O)c4cn(C)cn4)cc3C(=O)N([C@@H](C)CO)C[C@@H]2C)cc1,n,n,x,n,x
C[C@H](CO)N1C[C@H](C)[C@H](CN(C)C(=O)c2ccncc2)OCCCC[C@H](C)Oc2ccc(NS(C)(=O)=O)cc2C1=O,n,n,x,n,x
